Values after ≈ are worked out from the molar mass of the structure shown.

The source of these data is ChEMBL document CHEMBL1773005, “The antibacterial ent-eusynstyelamide B and eusynstyelamides D, E, and F from the Arctic bryozoan Tegella cf. spitzbergensis” (J Nat Prod, 2011).

In experiment [1] the test system is Corynebacterium glutamicum. The experiment is described as follows: Antibacterial activity against Corynebacterium glutamicum ATTC 13032 after 24 hrs by microtiter plate assay. Particulars: ATTC 13032, 24 h. The class given is functional. Put shortly:
(§1)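 Log-phase cultures grown at 37 C in Mueller Hinton broth, diluted to about 5 × 10^5 cells per well, then mixed 1:1 with compound dissolved in water. Growth followed by continuous optical density reading. MIC taken as the lowest concentration giving no OD change after 24 h at 37 C. Tested in duplicate over 2–100 μg/mL; cecropin B (25 μM) served as positive control.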

The test system of another experiment is Pseudomonas aeruginosa. The experiment is described as follows: Antibacterial activity against Pseudomonas aeruginosa ATTC 27853 after 24 hrs by microtiter plate assay. Conditions: ATTC 27853, 24 h. Type of experiment: functional. The procedure, abridged: as §1
In another experiment the test system is Escherichia coli. As to the kind of experiment: Antibacterial activity against Escherichia coli ATCC 25922 after 24 hrs by microtiter plate assay. Conditions: ATCC 25922, 24 h. Type of experiment: functional. The procedure, abridged: as §1
A further experiment has as its system Candida albicans. The experiment is described as follows: Antifungal activity against Candida albicans ATCC 10231 after 48 hrs by microscopy. Conditions: ATCC 10231, 48 h. Type of experiment: functional. Put shortly:
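Yeast grown on potato dextrose agar with 2% glucose at room temperature, suspended in potato dextrose broth and counted in a Bürker chamber. Spores at 2 × 10^5/mL final were mixed with compounds dissolved in water and incubated at 37 C. MIC was the lowest concentration with no visible growth at 48 h, scored microscopically. Duplicates over 2–100 μg/mL; cecropin B (6.25 μM) as positive control.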

The test system of experiment [2] is Staphylococcus aureus. The experiment is described as follows: Antibacterial activity against methicillin-resistant Staphylococcus aureus ATCC 33591 after 24 hrs by microtiter plate assay. Conditions: ATCC 33591, 24 h. The class given is functional. Put shortly: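 Log-phase bacteria at about 5 × 10^5 cells per well in Mueller Hinton broth, 37 C, were mixed with compounds dissolved in water, 2–100 μg/mL, in duplicate. Optical density was monitored continuously. MIC was taken as the lowest concentration giving no change in optical density after 24 h. Cecropin B (25 μM) served as positive control.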

Experiment [3] concerns Staphylococcus aureus. As to the kind of experiment: Antibacterial activity against Staphylococcus aureus ATTC 9144 after 24 hrs by microtiter plate assay. Type of experiment: functional. Particulars: ATTC 9144, 24 h. Put shortly: as §1
The next experiment relates to A2058. The experiment is described as follows: Anticancer activity against human A2058 cells after 72 hrs by CellTiter-96 cell viability assay. Conditions: A2058, 72 h. The class given is functional, cell-based. Put shortly: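 A-2058 melanoma cells in exponential growth were seeded, incubated 24 h at 37 C, then exposed to compounds for 72 h. Viability was read by CellTiter96 reagent, 1 h colour development, absorbance at 485 nm. Duplicates over 2–100 μg/mL; IC50 determined.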

As a reminder, the MIC is the smallest concentration in the dilution series that meets the test's criterion for growth inhibition. Lower therefore signals greater potency. For orientation: IC50 means the concentration at which inhibition is half-maximal. The low end stands for greater potency, the high end for weaker potency. As for `NCCCCNC(=O)[C@@]1(O)[C@H](c2c[nH]c3cc(Br)ccc23)[C@@](O)(Cc2c[nH]c3cc(Br)ccc23)C(=O)N1CCCCN` [EUSYNSTYELAMIDE D], the minimal inhibitory concentration (MIC) turned out to be 12.5 µg/mL (≈ 17.7 µM) in experiment [1]; 25 µg/mL (≈ 35.5 µM) in the experiment on Pseudomonas aeruginosa; 12.5 µg/mL (≈ 17.7 µM) against Escherichia coli; 50 µg/mL (≈ 71 µM) in the experiment on Candida albicans; 20 µg/mL (≈ 28.4 µM) against Staphylococcus aureus [2]; 12.5 µg/mL (≈ 17.7 µM) in the experiment on Staphylococcus aureus [3]. The compound further gave an IC50 in the experiment on A2058 of 57 µM.
For the compound `N=C(N)NCCCCNC(=O)[C@@]1(O)[C@H](c2c[nH]c3cc(Br)ccc23)[C@@](O)(Cc2c[nH]c3cc(Br)ccc23)C(=O)N1CCCCN` [EUSYNSTYELAMIDE F], the MIC in experiment [1] was 6.25 µg/mL (≈ 8.37 µM); in the experiment with Pseudomonas aeruginosa, 12.5 µg/mL (≈ 16.7 µM); against Escherichia coli it was 12.5 µg/mL (≈ 16.7 µM); in the experiment on Candida albicans it was 50 µg/mL (≈ 67 µM); against Staphylococcus aureus [2] it was over 50 µg/mL; against Staphylococcus aureus [3], 6.25 µg/mL (≈ 8.37 µM).
With `N=C(N)NCCCCN1C(=O)[C@](O)(Cc2c[nH]c3cc(Br)ccc23)[C@@H](c2c[nH]c3cc(Br)ccc23)[C@]1(O)C(=O)NCCCCN` [EUSYNSTYELAMIDE E], the MIC in experiment [1] is 12.5 µg/mL (≈ 16.7 µM); in the experiment on Pseudomonas aeruginosa, 25 µg/mL (≈ 33.5 µM); against Escherichia coli, 12.5 µg/mL (≈ 16.7 µM); against Candida albicans, 100 µg/mL (≈ 134 µM); in the experiment with Staphylococcus aureus [2], 20 µg/mL (≈ 26.8 µM); in the experiment on Staphylococcus aureus [3], 12.5 µg/mL (≈ 16.7 µM). The 50% inhibitory concentration (IC50) with A2058 stood at 114 µM.
